Reference: ChEMBL document CHEMBL1126589, “Substituted 3-(phenylmethyl)-1H-indole-5-carboxamides and 1-(phenylmethyl)indole-6-carboxamides as potent, selective, orally active antagonists of the peptidoleukotrienes” (J Med Chem, 1993)

Assays:
[1] = biological target: T1, Cysteinyl leukotriene receptor 1 (Cavia porcellus) (UniProt Q2NNR5); assay: Binding affinity against leukotriene receptor (LTE4) from guinea pig tracheal spirals; format: tissue-based
T1 sequence (whole entry): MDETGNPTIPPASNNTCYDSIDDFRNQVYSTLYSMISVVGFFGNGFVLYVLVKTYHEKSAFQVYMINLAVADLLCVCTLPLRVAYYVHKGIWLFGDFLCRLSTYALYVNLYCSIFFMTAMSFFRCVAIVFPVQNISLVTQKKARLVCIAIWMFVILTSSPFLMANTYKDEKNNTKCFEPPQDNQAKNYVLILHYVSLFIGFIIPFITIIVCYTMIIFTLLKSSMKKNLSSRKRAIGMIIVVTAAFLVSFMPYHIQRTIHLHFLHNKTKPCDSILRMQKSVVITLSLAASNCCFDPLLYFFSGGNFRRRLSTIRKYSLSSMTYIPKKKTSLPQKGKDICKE
How it was run: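 Functional antagonism in isolated guinea pig tracheal spirals contracted with LTE4 as agonist; KB derived from concentration-response curves, n = number of curves.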

Cavia porcellus [2] = assay: Effective dose against LTD4-induced bronchoconstriction in guinea pig after intravenous administration; format: functional
How it was run: (§1)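 Conscious guinea pigs challenged with LTD4 ("dyspnea" model) after oral or intravenous dosing; percent protection from LTD4-induced dyspnea plotted against dose to derive ED50; po/iv ratio taken from the oral and intravenous ED50 values.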

Cavia porcellus [3] = assay: Effective dose against LTD4-induced bronchoconstriction in guinea pig after peroral administration; format: functional; details: po; how it was run: as §1
[4] = ED50 ratio of LTD4 peroral administration / LTD4 intravenous administration; format: functional; how it was run: as §1
[5] = biological target: T2, Cysteinyl leukotriene receptor 1 (Cavia porcellus, UniProt Q2NNR5); assay: Binding affinity to the leukotriene receptor (LTD4) from guinea pig lung parenchymal membranes assayed using [3H]LTD4 as radioligand; format: tissue-based, Lung parenchyma
T2 sequence (Q2NNR5 whole entry): T1 sequence (whole entry)
How it was run: (§2)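 Displacement of [3H]LTD4 from guinea pig lung parenchymal membranes; Ki is the mean of two experiments run in duplicate with separate batches, reported as pKi (-log Ki).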

[6] = Bioavailability was determined in GP; format: ADME, organism-based, Cavia porcellus; details: guinea pig, in vivo
How it was run: (§3)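 Guinea pigs, fasted overnight and cannulated at least 20 h beforehand, given 5 mg/kg orally and intravenously (jugular cannula) in polyethylene glycol/phosphate buffered saline.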

[7] = Maximum concentration in whole blood recorded in the period 0-24 hr postdose of 5.0 mg/kg GP (normalized to a 1 mg/kg dose); format: ADME, organism-based; parameters: dose 5 mg/kg; details: guinea pig, in vivo; how it was run: as §3
[8] = Bioavailability in rat; format: ADME, organism-based; details: in vivo
How it was run: (§4)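 Sprague-Dawley rats, fasted overnight, cannulated in carotid artery and/or jugular vein at least 20 h before dosing. Oral doses 1 or 2.5 mg/kg, iv 2.5 mg/kg via jugular cannula, in polyethylene glycol/phosphate buffered saline. Unchanged compound in whole blood measured by HPLC over 0–24 h; AUC by trapezoidal rule; values also normalized to 1.0 mg/kg.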

[9] = Integrated area under the blood concentration vs time curve for the period 0-24 hr postdose of 5.0 mg/kg (normalized to a 1 mg/kg dose) GP; format: ADME, organism-based; parameters: dose 5 mg/kg, time < 24 hr; details: guinea pig, in vivo; how it was run: as §3
Rattus norvegicus [10] = assay: Integrated area under the blood concentration vs time curve for the period 0-24 hr postdose of 2.5 mg/kg (normalized to a 1 mg/kg dose) in rat; format: ADME, organism-based; parameters: dose 2.5 mg/kg, time < 24 hr; details: in vivo; how it was run: as §4
[11] = Maximum concentration in whole blood recorded in the period 0-24 hr postdose of 2.5 mg/kg in rat (normalized to a 1 mg/kg dose); format: ADME, organism-based; parameters: dose 2.5 mg/kg; details: in vivo; how it was run: as §4
[12] = biological target: T2, Cysteinyl leukotriene receptor 1; assay: Binding affinity against leukotriene receptor (LTD4) from guinea pig lung parenchymal membranes using [3H]LTD4 as radio ligand; format: tissue-based, Lung parenchyma; how it was run: as §2
Rattus norvegicus [13] = assay: Integrated area under the blood concentration vs time curve for the period 0-24 hr postdose of 1 mg/kg (normalized to a 1 mg/kg dose) in rat; format: ADME, organism-based; parameters: dose 1 mg/kg, time < 24 hr; details: in vivo; how it was run: as §4
Rattus norvegicus [14] = assay: Maximum concentration in whole blood recorded in the period 0-24 hr postdose of 1 mg/kg in rat (normalized to a 1 mg/kg dose); format: ADME, organism-based; parameters: dose 1 mg/kg; details: in vivo; how it was run: as §4
[15] = Maximum concentration in whole blood recorded in the period 0-24 hr postdose of 1 mg/kg in rat; format: ADME, organism-based; parameters: dose 1 mg/kg
Rattus norvegicus [16] = assay: Integrated area under the blood concentration vs time curve for the period 0-24 hr postdose of 1 mg/kg in rat; format: ADME, organism-based; parameters: time < 24 hr, dose 1 mg/kg; details: in vivo

pKB [1]	Ki [5]	Ki [12]	SMILES	ED50 (Cavia porcellus [2])	ED50 (Cavia porcellus [3])	other results
8.9	0.794 nM		CCCn1cc(Cc2ccc(C(=O)NS(=O)(=O)c3ccccc3C)cc2OC)c2cc(C(=O)NCC(CC)CC)ccc21	0.04 µmol/kg	5.6 µmol/kg	Ratio [4]: 137
	15.8 nM		COc1cc(C(=O)NS(=O)(=O)c2ccccc2C)ccc1Cc1cn(C)c2ccc(C(=O)NCCC(C)C)cc12			
8.3	0.398 nM		C=CCn1cc(Cc2ccc(C(=O)NS(=O)(=O)c3ccccc3C)cc2OC)c2cc(C(=O)NCC3CCCC3)ccc21	0.03 µmol/kg	9.9 µmol/kg	
	79.4 nM		CCCCN(CCCC)C(=O)c1ccc2c(c1)c(Cc1ccc(C(=O)NS(=O)(=O)c3ccccc3C)cc1OC)cn2C			
9.5	1 nM		CCC(CC)CNC(=O)c1ccc2c(c1)c(Cc1ccc(C(=O)NS(=O)(=O)c3ccccc3C)cc1OC)cn2CC	0.07 µmol/kg	5.3 µmol/kg	bioavailability [6]: 5.1%; Cmax [7]: 92 ng/mL; bioavailability [8]: 28.1%; AUC [9]: 207 ng·h/mL; AUC (Rattus norvegicus [10]): 4070 ng/h/mL; Ratio [4]: 81; Cmax [11]: 540 ng/mL
	100 nM		COc1cc(C(=O)NS(=O)(=O)c2ccccc2C)ccc1Cc1cn(C)c2ccc(C(=O)NC3CCCCC3)cc12			
		2510 nM	CCCn1cc(Cc2ccc(C(=O)O)cc2OC)c2cc(C(=O)NCC(C)C)ccc21			
	2.51 nM		CCC(CC)CNC(=O)c1ccc2c(c1)c(Cc1ccc(C(=O)NS(=O)(=O)c3ccccc3C)cc1OC)cn2C1CCCC1			
9.7			COc1cc(C(=O)NS(=O)(=O)c2ccccc2C)ccc1Cc1cn(C)c2ccc(NC(=O)CC3CCCC3)cc12	0.02 µmol/kg	0.41 µmol/kg	Ratio [4]: 22
		25.1 nM	CCC(CC)CNC(=O)c1ccc2c(CCc3ccccc3)cn(Cc3ccc(C(=O)NS(=O)(=O)c4ccccc4C)cc3OC)c2c1			
8.4	2.51 nM		CCC(CC)CNC(=O)c1ccc2c(C)cn(Cc3ccc(C(=O)NS(=O)(=O)c4ccccc4C)cc3OC)c2c1			
8.7	0.316 nM		CCCn1cc(Cc2ccc(C(=O)NS(=O)(=O)c3ccccc3C)cc2OC)c2cc(C(=O)NCC3CCCC3)ccc21	0.03 µmol/kg	4.8 µmol/kg	AUC (Rattus norvegicus [13]): 1610 ng·h/mL; Cmax (Rattus norvegicus [14]): 106 ng/mL; Ratio [4]: 179
8.8		1.26 nM	CCCc1cn(Cc2ccc(C(=O)NS(=O)(=O)c3ccccc3C)cc2OC)c2cc(C(=O)NCC(CC)CC)ccc12			
8		2 nM	CCC(CC)CNC(=O)c1ccc2c(c1)c(Cc1ccc(C(=O)NS(=O)(=O)c3ccccc3C)cc1OC)cn2C	1.09 µmol/kg	14.7 µmol/kg	Cmax [15]: 410 ng/mL; AUC (Rattus norvegicus [16]): 5740 ng·h/mL; Ratio [4]: 14
		6.31 nM	CCC(CC)CNC(=O)c1ccc2c(c1)c(Cc1ccc(C(=O)NS(=O)(=O)c3ccccc3Cl)cc1OC)cn2C			
		1 nM	CCC(CC)CNC(=O)c1ccc2c(CC3CCCC3)cn(Cc3ccc(C(=O)NS(=O)(=O)c4ccccc4C)cc3OC)c2c1			
		50.1 nM	C/C=C\c1cn(Cc2ccc(C(=O)NS(=O)(=O)c3ccccc3C)cc2OC)c2cc(C(=O)NCC(CC)CC)ccc12			
	12.6 nM		CCC(CC)CNC(=O)c1ccc2ccn(Cc3ccc(C(=O)NS(=O)(=O)c4ccccc4C)cc3OC)c2c1			
8.4	3.16 nM		COc1cc(C(=O)NS(=O)(=O)c2ccccc2C)ccc1Cc1cn(C)c2ccc(C(=O)NCC3CCCC3)cc12	0.69 µmol/kg		Ratio [4]: 28
8.8	0.501 nM		CCC(CC)CNC(=O)c1ccc2c(c1)c(Cc1ccc(C(=O)NS(=O)(=O)c3ccccc3C)cc1OC)cn2C(C)C	0.02 µmol/kg	4.7 µmol/kg	Ratio [4]: 300
8.2		6.31 nM	CCC(CC)CNC(=O)c1ccc2c(CC(C)C)cn(Cc3ccc(C(=O)NS(=O)(=O)c4ccccc4C)cc3OC)c2c1			

pKB [1]	Ki [5]	Ki [12]	SMILES	ED50 (Cavia porcellus [2])	ED50 (Cavia porcellus [3])	other results
8.2	3.16 nM		CCc1cn(Cc2ccc(C(=O)NS(=O)(=O)c3ccccc3C)cc2OC)c2cc(C(=O)NCC(CC)CC)ccc12			
7.7		3.98 nM	CCCn1cc(Cc2ccc(C(=O)NS(=O)(=O)c3ccccc3)cc2OC)c2cc(C(=O)NCC(CC)CC)ccc21			
8.6		6.31 nM	COc1cc(C(=O)NS(=O)(=O)c2ccccc2C)ccc1Cc1cn(C)c2ccc(C(=O)NCC(C)C)cc12		> 30 µmol/kg	
7.6		7.94 nM	CCCn1cc(Cc2ccc(C(=O)NS(=O)(=O)c3ccccc3)cc2OC)c2cc(C(=O)NCC(C)C)ccc21			
8.5	6.31 nM		CCCC(C)CNC(=O)c1ccc2c(c1)c(Cc1ccc(C(=O)NS(=O)(=O)c3ccccc3C)cc1OC)cn2C (stereo not drawn)			
8.1	6.31 nM		CCCCC(CC)CNC(=O)c1ccc2c(c1)c(Cc1ccc(C(=O)NS(=O)(=O)c3ccccc3C)cc1OC)cn2C (stereo not drawn)	0.28 µmol/kg	8.06 µmol/kg	Ratio [4]: 29
9.1		3.98 nM	CCC(CC)CNC(=O)c1ccc2c(c1)c(Cc1ccc(C(=O)NS(=O)(=O)c3ccccc3Br)cc1OC)cn2C	0.84 µmol/kg	21.4 µmol/kg	Ratio [4]: 25
9.3			COc1cc(C(=O)NS(=O)(=O)c2ccccc2C)ccc1Cn1cc(C)c2ccc(NC(=O)CC3CCCC3)cc21		0.3 µmol/kg	
		2.51 nM	CCC(CC)CNC(=O)c1ccc2c(CC3CCCCC3)cn(Cc3ccc(C(=O)NS(=O)(=O)c4ccccc4C)cc3OC)c2c1			
8.3	1.26 nM		CCC(CC)CNC(=O)c1ccc2c(c1)c(Cc1ccc(C(=O)NS(=O)(=O)c3ccccc3C)cc1OC)cn2Cc1ccccc1			
8.7	5.01 nM		CCC(C)CNC(=O)c1ccc2c(c1)c(Cc1ccc(C(=O)NS(=O)(=O)c3ccccc3C)cc1OC)cn2C (stereo not drawn)	1.39 µmol/kg	20 µmol/kg	Ratio [4]: 14
9.1	2 nM		CCCn1cc(Cc2ccc(C(=O)NS(=O)(=O)c3ccccc3C)cc2OC)c2cc(C(=O)NCC(C)C)ccc21	0.07 µmol/kg	31 µmol/kg	Ratio [4]: 456
7.5	7.94 nM		CCCCCCC(C)CNC(=O)c1ccc2c(c1)c(Cc1ccc(C(=O)NS(=O)(=O)c3ccccc3C)cc1OC)cn2C (stereo not drawn)			
	63.1 nM		COc1cc(C(=O)NS(=O)(=O)c2ccccc2C)ccc1Cc1cn(C)c2ccc(C(=O)N(C)CC(C)C)cc12			
8.9	10 nM		COc1cc(C(=O)NS(=O)(=O)c2ccccc2C)ccc1Cn1cc(C)c2ccc(C(=O)NCC3CCCC3)cc21	1.62 µmol/kg	~30 µmol/kg	Ratio [4]: ~20
	126 nM		CCCCC(CC)NC(=O)c1ccc2c(c1)c(Cc1ccc(C(=O)NS(=O)(=O)c3ccccc3C)cc1OC)cn2C (stereo not drawn)			
	10 nM		CCCCCC(C)CNC(=O)c1ccc2c(c1)c(Cc1ccc(C(=O)NS(=O)(=O)c3ccccc3C)cc1OC)cn2C (stereo not drawn)			
7.5	15.8 nM		COc1cc(C(=O)NS(=O)(=O)c2ccccc2C)ccc1Cc1cn(C)c2ccc(C(=O)NCC(C)(C)C)cc12			
	79.4 nM		COc1cc(C(=O)NS(=O)(=O)c2ccccc2C)ccc1Cc1cn(C)c2ccc(C(=O)NCCc3ccccc3)cc12			
	100 nM		CCCC1CCN(C(=O)c2ccc3c(c2)c(Cc2ccc(C(=O)NS(=O)(=O)c4ccccc4C)cc2OC)cn3C)CC1			
